Measured values from ChEMBL document CHEMBL1142546 (J Med Chem, 2008).
The source made the active and inactive calls. The calls are words filed in the database; no cut-off is given here.

Legend:
[1] = Inhibition of chymotrypsin-like activity of rabbit 20S proteasome; set-up: species or system Oryctolagus cuniculus
In short: (§1)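 Purified rabbit muscle 20S proteasome at 1.4 nM final. T-L used the same buffer without SDS and Boc-LRR-AMC. Serial dilutions were preincubated 5 min at 37 °C. AMC fluorescence ex 390/em 460 nm.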

[2] = Inhibition of trypsin-like activity of rabbit 20S proteasome; set-up: species or system Oryctolagus cuniculus; in short: as §1
[3] = Inhibition of caspase-like activity of rabbit 20S proteasome; set-up: species or system Oryctolagus cuniculus; in short: as §1
Oryctolagus cuniculus [4] = species: Oryctolagus cuniculus; experiment: Inhibition of chymotrypsin-like activity of rabbit 20S proteasome assessed as enzyme activity recovery 12 hrs after dialysis
In short: (§2)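 Rabbit 20S proteasome (1.4 nM final) was incubated 1 h at ambient temperature with compound or DMSO (0.1% final) in 20 mM HEPES pH 7.3, 0.5 mM EDTA, 0.05% Triton X-100, 0.035% SDS (SDS omitted for T-L). Mixtures were dialysed (MWCO 12-14000) against assay buffer at ambient temperature. Samples taken at 0, 1, 2, 5, 24 h (some also 12 h) for site activity, normalised to DMSO controls.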

[5] = Stability in 20 mM HEPES buffer assessed as beta-lactone hydrolysis rate at pH 7.3 at 37 degC
Oryctolagus cuniculus [6] = species: Oryctolagus cuniculus; experiment: Inhibition of chymotrypsin-like activity of rabbit 20S proteasome assessed as enzyme activity recovery 24 hrs after dialysis; in short: as §2
Homo sapiens [7] = species: Homo sapiens; experiment: Inhibition of chymotrypsin-like activity of human 20S proteasome assessed as enzyme activity recovery 12 hrs after dialysis
[8] = Inhibition of chymotrypsin-like activity of yeast 20S proteasome; set-up: species or system Saccharomyces cerevisiae
In short: (§3)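 Purified yeast 20S proteasome in 75 mM Tris-HCl pH 7.8 with 0.02% SDS. Serial compound dilutions were preincubated 5 min at 37 °C, then substrate was added: Suc-LLVY-AMC at 20 µM final (CT-L), Z-LLE-AMC (C-L), or Bz-VGR-AMC with SDS omitted (T-L). Cleaved AMC read at ex 390/em 460 nm.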

[9] = Inhibition of trypsin-like activity of yeast 20S proteasome; set-up: species or system Saccharomyces cerevisiae; in short: as §3
[10] = Inhibition of caspase-like activity of yeast 20S proteasome; set-up: species or system Saccharomyces cerevisiae; in short: as §3
[11] = Inhibition of chymotrypsin-like activity of human 20S proteasome
[12] = Inhibition of trypsin-like activity of human 20S proteasome
[13] = Inhibition of caspase-like activity of human 20S proteasome
Oryctolagus cuniculus [14] = species: Oryctolagus cuniculus; experiment: Inhibition of trypsin-like activity of rabbit 20S proteasome assessed as enzyme activity recovery 24 hrs after dialysis; in short: as §2
Oryctolagus cuniculus [15] = species: Oryctolagus cuniculus; experiment: Inhibition of caspase-like activity of rabbit 20S proteasome assessed as enzyme activity recovery 24 hrs after dialysis; in short: as §2
Homo sapiens [16] = species: Homo sapiens; experiment: Inhibition of trypsin-like activity of human 20S proteasome assessed as enzyme activity recovery 12 hrs after dialysis
Homo sapiens [17] = species: Homo sapiens; experiment: Inhibition of caspase-like activity of human 20S proteasome assessed as enzyme activity recovery 12 hrs after dialysis
[18] = Inhibition of chymotrypsin-like activity of human 20S proteasome assessed as release of free AMC substrate by fluorimetry based kinetic assay
[19] = Inhibition of trypsin-like activity of human 20S proteasome assessed as release of free AMC substrate by fluorimetry based kinetic assay
[20] = Inhibition of caspase-like activity of human 20S proteasome assessed as release of free AMC substrate by fluorimetry based kinetic assay
Homo sapiens [21] = species: Homo sapiens; experiment: Inhibition of chymotrypsin-like activity of human 20S proteasome assessed as inactivation rate by fluorimetry based kinetic assay
Homo sapiens [22] = species: Homo sapiens; experiment: Inhibition of trypsin-like activity of human 20S proteasome assessed as inactivation rate by fluorimetry based kinetic assay
Homo sapiens [23] = species: Homo sapiens; experiment: Inhibition of caspase-like activity of human 20S proteasome assessed as inactivation rate by fluorimetry based kinetic assay
Oryctolagus cuniculus [24] = species: Oryctolagus cuniculus; experiment: Inhibition of trypsin-like activity of rabbit 20S proteasome assessed as enzyme activity recovery 12 hrs after dialysis; in short: as §2
Oryctolagus cuniculus [25] = species: Oryctolagus cuniculus; experiment: Inhibition of caspase-like activity of rabbit 20S proteasome assessed as enzyme activity recovery 12 hrs after dialysis; in short: as §2

SMILES	IC50 [1] [nM]	IC50 [2] [nM]	IC50 [3] [nM]	Activity (Oryctolagus cuniculus [4])	half-life [5] [h]	Activity (Oryctolagus cuniculus [6])	also measured
CCC[C@H]1C(=O)N[C@@]2([C@@H](O)[C@@H]3C=CCCC3)C(=O)O[C@@]12C	24	1100	1200	inactive	2.85		
C[C@H]1C(=O)N[C@@]2([C@@H](O)[C@@H]3C=CCCC3)C(=O)O[C@@]12C	7.5	370	460	inactive	1.58		
CN(C)c1cccc2c(S(=O)(=O)OCC[C@H]3C(=O)N[C@@]4([C@@H](O)[C@@H]5C=CCCC5)C(=O)O[C@@]34C)cccc12	3	12	90		2.98		
Cc1ccc(S(=O)(=O)OCC[C@H]2C(=O)N[C@@]3([C@@H](O)[C@@H]4C=CCCC4)C(=O)O[C@@]23C)cc1	2.5	9.9	127		1.25	Active	
C[C@@]12OC(=O)[C@]1([C@@H](O)[C@@H]1C=CCCC1)NC(=O)[C@@H]2CCOS(C)(=O)=O	4.3	65	870		0.983	Active	
C[C@@]12OC(=O)[C@]1([C@@H](O)[C@@H]1C=CCCC1)NC(=O)[C@@H]2CCBr [BROMOSALINOSPORAMIDE]	2.6	14	290		1.33		
C[C@@]12OC(=O)[C@]1([C@@H](O)[C@@H]1C=CCCC1)NC(=O)[C@@H]2CCF [FLUOROSALINOSPORAMIDE]	9.2				1.32	Active	
C[C@@]12OC(=O)[C@]1([C@@H](O)[C@@H]1C=CCCC1)NC(=O)[C@@H]2CCI [IODOSALINOSPORAMIDE]	2.8	13	410		1.53		
C[C@@]12OC(=O)[C@]1([C@@H](O)[C@@H]1C=CCCC1)NC(=O)[C@@H]2CCCl [MARIZOMIB]					1.28	Active	Activity (Homo sapiens [7]): Active; IC50 [8]: 2 nM; IC50 [9]: 59 nM; IC50 [10]: 2600 nM; IC50 [11]: 3.5 nM; IC50 [12]: 28 nM; IC50 [13]: 430 nM; Activity (Oryctolagus cuniculus [14]): Active; Activity (Oryctolagus cuniculus [15]): Active; Activity (Homo sapiens [16]): Active; Activity (Homo sapiens [17]): Active; Ki [18]: 23 nM; Ki [19]: 97 nM; Ki [20]: > 1000 nM; Activity (Homo sapiens [21]): 0.01 s⁻¹; Activity (Homo sapiens [22]): 0.003 s⁻¹; Activity (Homo sapiens [23]): > 0.02 s⁻¹
CC[C@H]1C(=O)N[C@@]2([C@@H](O)[C@@H]3C=CCCC3)C(=O)O[C@@]12C [SALINOSPORAMIDE B]		610		inactive	3.17		IC50 [8]: 16 nM; IC50 [9]: 1040 nM; IC50 [10]: > 20000 nM; Activity (Oryctolagus cuniculus [24]): inactive; Activity (Oryctolagus cuniculus [25]): inactive
C[C@@]12OC(=O)[C@@]1([C@@H](O)[C@@H]1C=CCCC1)NC(=O)[C@@H]2CCO [hydroxysalinosporamide A]	14	1200	1200	inactive	1.42		
